Experimental data from different studies.
Lines come from different studies, so protocols differ.
Target: Dual specificity tyrosine-phosphorylation-regulated kinase 1B (DYRK1B, Homo sapiens, UniProt Q9Y463)
Technique: competition with immobilised ligand

Structure (SMILES)	read-out	concentration	remaining binding
CNC(=O)[C@@H]1CC[C@@H](n2c(-c3ccc4cnccc4c3)nc3ccc(C(=O)NCc4cccc(C(N)=O)c4)cc32)C1	binding	1 µM	45%
N#Cc1ccccc1CSc1nnc2c(n1)[nH]c1ccccc12	binding	10 µM	74%
O=C(c1ccc(Nc2ncc(Cl)c(-c3ccc(Cl)s3)n2)cc1)N1CCC(N2CCCC2)CC1	binding	1 µM	33%
CCN1CCN(Cc2ccc(C(=O)Nc3ccc(C)c(Oc4ccc5c(c4)CC(=O)N5)c3)cc2C(F)(F)F)CC1	binding	1 µM	95%
CN(C)c1ncnc(-c2ccc3nc(Nc4cc(CN5CCN(C(=O)CC(F)(F)F)CC5)ccn4)[nH]c3c2)c1Cl	cell-free assay	1 µM	100%
CN(CCCC(F)(F)F)c1nccc(-c2cnn3ncccc23)n1	binding	1 µM	39%
O=C(N[C@H]1CCCCC/C=C\C2C[C@@]2(C(=O)O)NC(=O)[C@@H]2C[C@@H](Oc3ccncc3)CN2C1=O)OC1CCCC1 (stereo partly drawn)	cell-free assay	1 µM	46%
O=C(NCC1CCOCC1)c1n[nH]cc1NC(=O)c1c(F)cccc1F	binding	1 µM	10%
O=C(NCCCN1CCOCC1)c1ccc(Nc2nccc(-c3cc4ccccc4s3)n2)cc1	binding	1 µM	92%
CNCc1ccccc1-c1csc([C@H](C)Nc2nc(C)nc3cc(OC)c(OC)cc23)c1	cell-free assay	1 µM	55%
O=C(c1ccc(Nc2ncc(Cl)c(-c3cc4ccccc4s3)n2)cc1)N1CCC(N2CCCC2)CC1	binding	1 µM	18%
CCC(=O)N[C@@H]1CC[C@H](C(=O)N(C)c2ccc(-c3nc4ccccc4o3)cc2)C1	cell-free assay	1 µM	36%
COc1cnc(Nc2cccc(S(N)(=O)=O)c2)nc1N1CCN(c2ccccc2)CC1	binding	1 µM	100%
C=CC(=O)N1CCC(C(=O)NCC(=O)N2CCN(c3nc(-c4cnc(N)nc4C(F)F)nc(N4CCOCC4)n3)CC2)CC1	binding	1 µM	98%
COc1ccc2c(c1)O[C@@H](c1ccc(OC)c(OC)c1)C[C@H]2NC(=O)C1(c2ccc3c(c2)OC(F)(F)O3)CC1	cell-free assay	1 µM	100%
